ChEMBL document CHEMBL4673255, “Acylated 1H-1,2,4-Triazol-5-amines Targeting Human Coagulation Factor XIIa and Thrombin: Conventional and Microscale Synthesis, Anticoagulant Properties, and Mechanism of Action” (J Med Chem, 2020)
Calls of active or inactive are those of the source. No cut-off for these calls is given here.

Key:
Blood [1] = test: Anticoagulant activity in human blood assessed as activated partial thromboplastin time at 300 uM incubated for 1 min by aPTT reagent based assay (reference value: 44 sec); assay type: functional
Outline: (§1)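 Compounds were tested at 300 µM, and the increase was expressed relative to DMSO. The doubling concentration (EC2×) is the concentration prolonging aPTT twofold. At least triplicate, mean ± SD.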

[2] = Inhibition of porcine trypsin using Z-Gly-Gly-Arg-AMC as fluorogenic substrate measured at 1 min interval for 1 hr by fluorometric assay; parameters: species or system Sus scrofa
[3] = biological target: T1, Fatty-acid amide hydrolase 1 (Rattus norvegicus, UniProt P97612); test: Inhibition of FAAH in rat brain membrane using N-(2-hydroxyethyl)-4-pyren-1-ylbutanamide as substrate measured after 60 mins by reverse-phase HPLC-based fluorescence assay; assay type: cell membranes
T1 sequence (P97612 whole entry): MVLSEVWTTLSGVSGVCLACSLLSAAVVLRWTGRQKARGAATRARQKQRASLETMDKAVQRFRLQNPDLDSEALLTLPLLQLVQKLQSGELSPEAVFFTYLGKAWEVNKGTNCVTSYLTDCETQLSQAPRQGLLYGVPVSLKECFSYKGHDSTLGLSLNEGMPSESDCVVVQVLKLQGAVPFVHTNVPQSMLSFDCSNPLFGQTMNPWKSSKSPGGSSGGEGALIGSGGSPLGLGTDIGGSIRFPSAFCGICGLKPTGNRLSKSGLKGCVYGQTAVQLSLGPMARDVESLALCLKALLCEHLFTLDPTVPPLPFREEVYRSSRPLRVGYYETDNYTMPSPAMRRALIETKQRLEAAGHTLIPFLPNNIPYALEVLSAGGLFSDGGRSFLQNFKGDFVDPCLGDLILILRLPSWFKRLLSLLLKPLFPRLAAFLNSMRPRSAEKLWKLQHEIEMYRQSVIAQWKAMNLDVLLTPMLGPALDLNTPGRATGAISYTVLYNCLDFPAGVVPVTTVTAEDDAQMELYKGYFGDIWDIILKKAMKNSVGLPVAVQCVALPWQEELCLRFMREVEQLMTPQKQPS

Plasma kallikrein = Plasma kallikrein (Homo sapiens, UniProt P03952); test: Inhibition of human kallikrein using Mes-dArg-Pro-Arg-AMC as fluorogenic substrate measured at 1 min interval for 1 hr by fluorometric assay
Sequence of Plasma kallikrein (P03952 20-390 limits assumed): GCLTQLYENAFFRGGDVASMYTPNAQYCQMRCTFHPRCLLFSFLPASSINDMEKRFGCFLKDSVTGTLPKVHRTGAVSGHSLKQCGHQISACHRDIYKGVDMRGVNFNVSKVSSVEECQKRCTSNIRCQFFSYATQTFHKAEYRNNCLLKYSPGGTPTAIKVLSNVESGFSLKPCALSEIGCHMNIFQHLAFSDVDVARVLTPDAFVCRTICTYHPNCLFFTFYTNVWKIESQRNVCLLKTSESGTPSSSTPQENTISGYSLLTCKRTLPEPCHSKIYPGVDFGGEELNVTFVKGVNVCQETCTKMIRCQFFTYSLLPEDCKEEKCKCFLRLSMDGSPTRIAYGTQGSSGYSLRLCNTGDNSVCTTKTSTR
Sequence of Plasma kallikrein (P03952 391-638 limits assumed): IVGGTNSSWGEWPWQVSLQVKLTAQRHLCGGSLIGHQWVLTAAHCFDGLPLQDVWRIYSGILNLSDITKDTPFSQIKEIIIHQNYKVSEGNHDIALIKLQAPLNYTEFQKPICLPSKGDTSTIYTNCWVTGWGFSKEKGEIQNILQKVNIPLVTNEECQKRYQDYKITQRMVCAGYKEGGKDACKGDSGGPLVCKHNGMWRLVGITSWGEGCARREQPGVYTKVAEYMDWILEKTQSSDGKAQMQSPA

Coagulation factor XI = Coagulation factor XI (Homo sapiens, UniProt P03951); test: Inhibition of human coagulation factor XIA using Mes-dArg-Pro-Arg-AMC as fluorogenic substrate measured at 1 min interval for 1 hr by fluorometric assay
Sequence of Coagulation factor XI (P03951 19-387 limits assumed): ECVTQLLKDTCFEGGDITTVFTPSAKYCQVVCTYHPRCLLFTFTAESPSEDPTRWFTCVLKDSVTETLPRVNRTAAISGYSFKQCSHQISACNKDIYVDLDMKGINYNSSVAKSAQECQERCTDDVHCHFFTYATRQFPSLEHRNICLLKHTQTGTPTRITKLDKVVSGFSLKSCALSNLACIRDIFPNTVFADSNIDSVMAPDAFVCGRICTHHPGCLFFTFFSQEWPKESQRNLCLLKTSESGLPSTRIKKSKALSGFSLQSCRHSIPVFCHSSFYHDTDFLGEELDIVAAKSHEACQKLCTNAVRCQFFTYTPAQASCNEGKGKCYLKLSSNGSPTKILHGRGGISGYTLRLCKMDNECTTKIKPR
Sequence of Coagulation factor XI (P03951 388-625 limits assumed): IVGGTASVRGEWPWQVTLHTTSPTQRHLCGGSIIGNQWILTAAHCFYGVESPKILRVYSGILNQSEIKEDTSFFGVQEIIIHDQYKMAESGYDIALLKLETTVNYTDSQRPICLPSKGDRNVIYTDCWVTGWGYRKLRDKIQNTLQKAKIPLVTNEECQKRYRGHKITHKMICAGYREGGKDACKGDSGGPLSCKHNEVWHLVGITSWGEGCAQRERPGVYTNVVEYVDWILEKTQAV

Monoglyceride lipase = biological target: T2, Monoglyceride lipase (Homo sapiens, UniProt Q99685); test: Inhibition of human recombinant MAGL using 1,3-dihydroxypropan-2-yl 4-pyren-1-ylbutanoate as substrate measured after 45 mins by reverse-phase HPLC-based fluorescence assay
T2 sequence (Q99685 whole entry): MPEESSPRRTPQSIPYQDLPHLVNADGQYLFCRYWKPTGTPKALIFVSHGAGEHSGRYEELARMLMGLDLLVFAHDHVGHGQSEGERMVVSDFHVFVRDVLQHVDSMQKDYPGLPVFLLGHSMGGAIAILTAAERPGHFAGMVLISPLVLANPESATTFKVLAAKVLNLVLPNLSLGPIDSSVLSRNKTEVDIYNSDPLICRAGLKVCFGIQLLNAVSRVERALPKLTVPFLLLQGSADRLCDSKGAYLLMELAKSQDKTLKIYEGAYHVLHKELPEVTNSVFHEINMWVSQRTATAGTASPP

[4] = biological target: T3, Urokinase-type plasminogen activator (Homo sapiens, UniProt P00749); test: Inhibition of human uPA using Tos-Gly-Pro-Arg-AMC as fluorogenic substrate measured at 1 min interval for 1 hr by fluorometric assay
Prothrombin [5] = biological target: T4, Prothrombin (Homo sapiens, UniProt P00734); test: Inhibition of human coagulation factor alpha-thrombin using Boc-Val-Pro-Arg-AMC as fluorogenic substrate measured at 1 min interval for 1 hr by fluorometric assay
Blood [6] = test: Effect on blood coagulation in human blood assessed as increase in prothrombin time at 300 uM incubated for 3 mins followed by CaCl2 addition by PT reagent based assay relative to control; assay type: ADME, tissue-based; conditions: 0.05 h
Outline: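 Clotting was started with PT reagent already containing CaCl2, prewarmed to 37 °C, and clotting time was recorded. Increase is given relative to DMSO; at least triplicate, mean ± SD.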

Coagulation factor XII = biological target: T5, Coagulation factor XII (Homo sapiens, UniProt P00748); test: Inhibition of human coagulation factor XIIA using Boc-Gln-Gly-Arg-AMC as fluorogenic substrate measured at 1 min interval for 1 hr by fluorometric assay
T5 sequence (P00748 whole entry): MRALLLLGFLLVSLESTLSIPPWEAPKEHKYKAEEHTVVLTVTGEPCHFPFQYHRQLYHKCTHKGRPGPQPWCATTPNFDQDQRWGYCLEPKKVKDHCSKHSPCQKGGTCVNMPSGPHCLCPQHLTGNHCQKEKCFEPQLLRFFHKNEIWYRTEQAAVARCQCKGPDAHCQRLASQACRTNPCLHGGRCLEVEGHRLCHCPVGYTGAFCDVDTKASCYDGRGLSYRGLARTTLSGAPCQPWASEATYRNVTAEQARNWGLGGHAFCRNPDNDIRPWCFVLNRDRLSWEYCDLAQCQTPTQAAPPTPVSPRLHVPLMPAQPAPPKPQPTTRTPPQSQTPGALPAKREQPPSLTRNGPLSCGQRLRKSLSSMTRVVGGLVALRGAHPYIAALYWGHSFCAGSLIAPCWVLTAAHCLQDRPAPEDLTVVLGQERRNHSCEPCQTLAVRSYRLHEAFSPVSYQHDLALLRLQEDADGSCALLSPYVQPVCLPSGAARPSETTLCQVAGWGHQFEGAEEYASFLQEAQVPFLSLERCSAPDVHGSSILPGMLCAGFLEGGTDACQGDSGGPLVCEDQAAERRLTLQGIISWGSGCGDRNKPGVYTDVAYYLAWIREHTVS

Blood [7] = test: Anticoagulant activity in human blood assessed as increase in activated partial thromboplastin time at 300 uM incubated for 1 min by aPTT reagent based assay relative to control; assay type: functional; outline: as §1
[8] = biological target: T6, Coagulation factor XII (Homo sapiens) (UniProt P00748); test: Inhibition of human coagulation factor XIIA in presence of Boc-Gln-Gly-Arg-AMC as fluorogenic substrate at 1 uM measured at 1 min interval for 1 hr by fluorometric assay relative to control
T6 sequence (whole entry): T5 sequence (P00748 whole entry)
Outline: (§2)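 Screening of crude microscale amide-coupling products. Conversion was measured by 1H NMR and product content normalised to 76 µmol/L in DMSO, then tested at 1 µM and 100 nM in the fluorogenic FXIIa or thrombin assay. A 0-conversion reaction served as blank. Percent inhibition is from triplicates.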

Coagulation factor X [9] = biological target: T7, Coagulation factor X (Homo sapiens, UniProt P00742); test: Inhibition of human coagulation factor Xa using Boc-Ile-Glu-Gly-Arg-AMC as fluorogenic substrate measured at 1 min interval for 1 hr by fluorometric assay
T7 sequence (P00742 41-179 limits assumed): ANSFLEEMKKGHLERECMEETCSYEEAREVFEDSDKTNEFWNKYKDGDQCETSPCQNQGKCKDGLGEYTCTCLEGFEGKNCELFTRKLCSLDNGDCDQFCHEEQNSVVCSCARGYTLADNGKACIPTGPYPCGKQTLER
T7 sequence (P00742 235-488 limits assumed): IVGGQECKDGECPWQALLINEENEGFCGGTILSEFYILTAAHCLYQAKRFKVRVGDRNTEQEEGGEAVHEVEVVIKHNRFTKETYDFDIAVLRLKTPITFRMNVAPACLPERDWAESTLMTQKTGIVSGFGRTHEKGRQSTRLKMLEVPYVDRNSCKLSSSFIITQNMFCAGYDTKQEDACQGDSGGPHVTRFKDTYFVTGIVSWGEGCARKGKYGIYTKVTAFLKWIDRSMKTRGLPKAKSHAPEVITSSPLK

Plasminogen = Plasminogen (Homo sapiens, UniProt P00747); test: Inhibition of human plasmin using Mes-dArg-Phe-Arg-AMC as fluorogenic substrate measured at 1 min interval for 1 hr by fluorometric assay
Sequence of Plasminogen (P00747 97-580 limits assumed): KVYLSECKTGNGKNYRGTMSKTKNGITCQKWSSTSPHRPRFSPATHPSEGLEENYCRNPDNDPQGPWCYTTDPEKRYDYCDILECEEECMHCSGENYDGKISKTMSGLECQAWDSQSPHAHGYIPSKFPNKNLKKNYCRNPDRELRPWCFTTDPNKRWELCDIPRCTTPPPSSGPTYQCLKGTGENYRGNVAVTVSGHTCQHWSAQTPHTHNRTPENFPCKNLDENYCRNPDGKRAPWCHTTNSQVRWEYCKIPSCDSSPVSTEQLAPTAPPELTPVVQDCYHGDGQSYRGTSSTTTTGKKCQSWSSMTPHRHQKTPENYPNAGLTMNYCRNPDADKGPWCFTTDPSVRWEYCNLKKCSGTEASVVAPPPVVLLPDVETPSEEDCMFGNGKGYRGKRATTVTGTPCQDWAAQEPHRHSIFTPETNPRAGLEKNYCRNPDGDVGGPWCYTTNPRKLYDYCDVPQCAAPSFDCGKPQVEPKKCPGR
Sequence of Plasminogen (P00747 581-810 limits assumed): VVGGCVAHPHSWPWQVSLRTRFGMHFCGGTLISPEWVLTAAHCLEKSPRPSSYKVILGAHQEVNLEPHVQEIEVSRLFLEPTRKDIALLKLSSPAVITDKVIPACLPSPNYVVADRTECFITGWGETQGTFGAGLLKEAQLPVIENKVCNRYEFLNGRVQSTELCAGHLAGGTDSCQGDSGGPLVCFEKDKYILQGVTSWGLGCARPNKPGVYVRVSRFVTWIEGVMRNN

Prothrombin [10] = biological target: T4, Prothrombin; test: Inhibition of human coagulation factor thrombin using Boc-Val-Pro-Arg-AMC as fluorogenic substrate at 100 nM measured at 1 min interval for 1 hr by fluorometric assay relative to control; outline: as §2
[11] = biological target: T6, Coagulation factor XII (Homo sapiens); test: Inhibition of human coagulation factor XIIA using Boc-Gln-Gly-Arg-AMC as fluorogenic substrate at 100 nM measured at 1 min interval for 1 hr by fluorometric assay relative to control; outline: as §2
Homo sapiens = species on record: Homo sapiens; test: Selectivity index, ratio of IC50 for inhibition of human coagulation factor alpha-thrombin using Boc-Val-Pro-Arg-AMC as fluorogenic substrate to IC50 for inhibition of human coagulation factor XIIA using Boc-Gln-Gly-Arg-AMC as fluorogenic substrate incubated for 1 hr by fluorometric assay
[12] = biological target: T3, Urokinase-type plasminogen activator; test: Inhibition of human uPA using Tos-Gly-Pro-Arg-AMC as fluorogenic substrate at 5 uM measured at 1 min interval for 1 hr by fluorometric assay relative to control
Prothrombin [13] = biological target: T4, Prothrombin; test: Inhibition of human coagulation factor alpha-thrombin at 33 uM using Boc-Val-Pro-Arg-AMC as fluorogenic substrate measured at 1 min interval for 1 hr by fluorometric assay relative to control
[14] = biological target: T6, Coagulation factor XII (Homo sapiens); test: […] inhibition of human coagulation factor XIIA using Boc-Gln-Gly-Arg-AMC as fluorogenic substrate measured every 87 sec for 180 mins by time-dependent fluorescence assay
Outline: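 Fluorescence (ex 355/em 460 nm) was read at once, every 87 s, for up to 180 min. IC50 was computed at each time point and plotted against time.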

CCF-STTG1 = test: Cytotoxicity against human CCF-STTG1 cells assessed as reduction in cell viability at 100 uM incubated for 48 hrs by alamar blue assay relative to control; assay type: cell-based; conditions: ccf-sttg1, 48 h
HepG2 = test: Cytotoxicity against human HepG2 cells assessed as reduction in cell viability at 100 uM incubated for 48 hrs by alamar blue assay relative to control; assay type: cell-based; conditions: hepg2, 48 h
Plasma [15] = test: Antiplatelet activity in […] assessed as inhibition of MDA-MB-231-induced platelet aggregation at 0.1 to 10 uM by light transmission aggregometry; assay type: functional; conditions: Homo sapiens, dose 0.1-10 µM
[16] = biological target: T6, Coagulation factor XII (Homo sapiens); test: Binding affinity to human plasma coagulation factor XIIA assessed as compound-adduct formation by measuring change in molecular mass at molar ratio of 1:20 measured after 4 mins by SEC/ESI-TOF mass spectra analysis; assay type: cell-free
Outline: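 β-FXIIa incubated with inhibitor at a 1:20 molar ratio, then size-exclusion chromatography coupled to ESI-MS to measure the mass of enzyme–inhibitor complexes. Further runs checked complex stability to probe reversibility.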

Prothrombin [17] = biological target: T4, Prothrombin; test: Inhibition of human coagulation factor alpha-thrombin using Boc-Val-Pro-Arg-AMC as fluorogenic substrate at 2 uM measured at 1 min interval for 1 hr by fluorometric assay relative to control
Plasma [18] = test: (§3) Anticoagulant activity in human platelet-rich plasma assessed as reduction in TF-induced thrombin generation by measuring endogenous thrombin potential at 1 uM preincubated for 15 mins followed by TF addition by Z-Gly-Gly-Arg-AMC substrate based calibrated automated thrombography (reference value: 1203 +/- 44 AU.min/L); assay type: functional; conditions: 0.25 h
Outline: (§4)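 Tissue-factor-triggered homogeneous thrombin generation followed by fluorogenic substrate cleavage. Read-outs: clotting time (T1/2), peak amplitude (Amax, AU/L), time to peak (Tmax) and ETP (AU·min/L). DMSO and buffer served as controls. n = 3, mean ± SD.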

Plasma [19] = test: (§5) Anticoagulant activity in human platelet-rich plasma assessed as reduction in TF-induced thrombin generation by measuring half life of clotting time at 1 uM preincubated for 15 mins followed by TF addition by Z-Gly-Gly-Arg-AMC substrate based calibrated automated thrombography (Rvb= 3 +/- 0.5 min); assay type: functional, cell-free; outline: as §4
Coagulation factor X [20] = biological target: T7, Coagulation factor X; test: Inhibition of human coagulation factor Xa using Boc-Ile-Glu-Gly-Arg-AMC as fluorogenic substrate at 1 uM measured at 1 min interval for 1 hr by fluorometric assay relative to control
Plasma [21] = test: as §3, with “amplitude of” for “endogenous”, “peak” for “potential”, “63” for “1203”, “3.7 AU/L)” for “44 AU.min/L)”; assay type: functional; conditions: 0.25 h; outline: as §4
Plasma [22] = test: as §5, with “Tmax” for “half life”, “(reference value: 8.1” for “(Rvb= 3”, “0.6” for “0.5”; assay type: functional, cell-free; outline: as §4

SMILES | IC50 [2] | IC50 (Plasma kallikrein) | IC50 (Coagulation factor XI) | IC50 (Prothrombin [5]) | Activity (Blood [6]) | IC50 (Coagulation factor XII) | inhibition [8] | IC50 (Coagulation factor X [9]) | IC50 (Plasminogen) | Ratio IC50 (Homo sapiens) | inhibition [14] | Activity (Blood [7]) | other results
Nc1nc(-c2ccccn2)nn1C(=O)c1ccccc1 | > 5 µM | > 5 µM | > 5 µM | 0.235 µM | 12% | 0.132 µM | 81% | > 5 µM | > 5 µM | – | – | 143% | APTT (Blood [1]): 108 s; IC50 [3]: > 5 µM; IC50 (Monoglyceride lipase): > 5 µM; IC50 [4]: 7.93 µM
O=C(NC[C@H]1CN(c2ccc(N3CCOCC3=O)cc2)C(=O)O1)c1ccc(Cl)s1 [RIVAROXABAN] | > 5 µM | – | – | – | 1302% | > 33 µM | -3% | – | – | – | inactive | 335% | inhibition (Prothrombin [13]): 55%
Cn1c(CNc2ccc(C(=N)N)cc2)nc2cc(C(=O)N(CCC(=O)O)c3ccccn3)ccc21 [DABIGATRAN] | – | – | – | – | – | – | -1% | – | – | – | inactive | 252% | Ki [2]: 0.05 µM; Activity (Plasma [18]): 678 AU.min/L; T1/2 (Plasma [19]): 15.2 min; inhibition (Coagulation factor X [20]): 34%; Activity (Plasma [21]): 72.4 AU/L; Tmax (Plasma [22]): 25.5 min

More lines, in order of falling IC50 (Coagulation factor XII), values ahead:

IC50 [2] | IC50 (Plasma kallikrein) | IC50 (Coagulation factor XI) | IC50 (Prothrombin [5]) | Activity (Blood [6]) | IC50 (Coagulation factor XII) | inhibition [8] | IC50 (Coagulation factor X [9]) | IC50 (Plasminogen) | Ratio IC50 (Homo sapiens) | inhibition [14] | SMILES | Activity (Blood [7]) | other results
> 5 µM | – | – | – | 2% | 0.109 µM | 89% | > 5 µM | – | > 18 | – | Nc1nc(-c2ccccn2)nn1C(=O)c1ccc(NC(=O)c2ccccc2)cc1 | 35% | Activity (CCF-STTG1): 35%; Activity (HepG2): 13%; inhibition (Plasma [15]): inactive; Activity [16]: 223 Da; inhibition (Prothrombin [17]): 38%
– | > 5 µM | > 5 µM | 1.82 µM | 6% | 0.062 µM | 89% | > 5 µM | > 5 µM | 29 | – | Nc1nc(-c2ccccn2)nn1C(=O)Cc1ccccc1I | 92% | inhibition (Prothrombin [10]): 2%; inhibition [11]: 47%; inhibition [12]: 41%
